Measurements from ChEMBL document CHEMBL4610085, “Boholamide A, an APD-Class, Hypoxia-Selective Cyclodepsipeptide” (J Nat Prod, 2020).
The source made the active and inactive calls. No cut-off for these calls is given here.

Assays:
U-87 MG [1] = assay: Cytotoxicity against human U87MG cells assessed as reduction in cell viability after 48 hrs under normoxia condition by MTT assay; type: functional, cell-based, U-87MG ATCC
In short: (§1)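 U87MG in DMEM with 10% FBS, 2 mM L-glutamine, penicillin/streptomycin; seeded 10,000 cells/well, 24 h at 37 °C, then exposed to compound at varying concentrations for 48 h at 37 °C either in a CO₂ incubator (normoxia) or a hypoxic chamber. MTT (0.5 mg/mL in PBS) added 2 h, DMSO solubilisation, absorbance 570 nm; IC50 by curve fitting; triplicate biological replicates.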

U-87 MG [2] = assay: Cytotoxicity against human U87MG cells assessed as reduction in cell viability after 48 hrs under hypoxia condition by MTT assay; type: functional, cell-based, U-87MG ATCC; in short: as §1
U-87 MG [3] = assay: Selectivity index, ratio of IC50 for cytotoxicity against human U87MG cells under normoxia condition to IC50 for cytotoxicity against human U87MG cells under hypoxia condition incubated for 48 hrs by MTT assay; type: functional, U-87MG ATCC
[4] = Cytotoxicity against human CH157 cells assessed as reduction in cell viability after 48 hrs by MTT assay; type: functional, cell-based
Huh-7 = assay: Cytotoxicity against human HuH7 cells assessed as reduction in cell viability after 48 hrs by MTT assay; type: functional, cell-based; conditions: Huh-7, 48 h
In short: (§2)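 Cells seeded at 10,000/well, left 24 h at 37 °C, then exposed to a range of concentrations for 48 h at 37 °C, either in a CO2 incubator (normoxia) or in a hypoxic chamber. MTT (0.5 mg/mL in PBS) was added for 2 h, DMSO was added, and absorbance was read at 570 nm. IC50 was fitted from the curves. Triplicate biological replicates.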

A549 = assay: Cytotoxicity against human A549 cells assessed as reduction in cell viability after 48 hrs by MTT assay; type: functional, cell-based; conditions: A549, 48 h; in short: as §2
CHO = assay: Cytotoxicity against […] assessed as reduction in cell viability after 48 hrs by MTT assay; type: cell-based; conditions: Cricetulus griseus; in short: as §2
DRG neuron [5] = assay: Induction of calcium influx in STOCK Tg(CalcaEGFP)FG104Gsat/Mmucd) mouse DRG neurons harboring CGRP-GFP assessed as increase in cytoplasmic Ca2+ pulse at 10 nM after 15 secs by […]; type: functional, cell-based
In short: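 DRG neurons from CGRP-GFP mice, Fura2-AM loaded, imaged as 340/380 nm ratio. Compound applied as a 15-second pulse, with concentrations down to ~10 nM tested. Neuron classes assigned by pharmacological markers and IB4/CGRP-GFP.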

DRG neuron [6] = assay: Irreversible induction of calcium influx in STOCK Tg(CalcaEGFP)FG104Gsat/Mmucd) mouse DRG neurons harboring CGRP-GFP assessed as increase in cytoplasmic Ca2+ pulse at 1 uM after 15 secs by […]; type: functional, cell-based
In short: (§3)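 Lumbar DRG L1–L6 from CGRP-GFP mice, dissociated with 0.25% trypsin for 20 min and triturated. Cultured ~16–24 h at 37 °C, 5% CO2, in MEM/10% FBS/HEPES/glucose, pH 7.4, then loaded with 4 μM Fura2-AM for 1 h. Ratio 340/380 nm excitation, 510 nm emission, recorded at room temperature during ~1 h pharmacology sequence. IB4 stain afterwards; cells classed by AITC, menthol, capsaicin, kM-RIIIJ, IB4 and CGRP-GFP.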

[7] = Induction of calcium influx in STOCK Tg(CalcaEGFP)FG104Gsat/Mmucd) mouse DRG neurons harboring CGRP-GFP assessed as increase in cytoplasmic Ca2+ at 500 nM after 7 secs by Alexa-Flour 647 Isolectin B4 staining based assay relative to control; type: functional, DRG neuron; in short: as §3
[8] = Induction of calcium influx in STOCK Tg(CalcaEGFP)FG104Gsat/Mmucd) mouse DRG neurons harboring CGRP-GFP assessed as increase in cytoplasmic Ca2+ in at 500 nM after 7 secs by Alexa-Flour 647 Isolectin B4 staining based assay relative to control; type: functional, DRG neuron; in short: as §3
[9] = Induction of calcium influx in STOCK Tg(CalcaEGFP)FG104Gsat/Mmucd) mouse DRG neurons harboring CGRP-GFP assessed as increase in cytoplasmic Ca2+ at 1 uM after 7 secs by Alexa-Flour 647 Isolectin B4 staining based assay relative to control; type: functional, DRG neuron; in short: as §3
DRG neuron [10] = assay: Induction of cell death in STOCK Tg(CalcaEGFP)FG104Gsat/Mmucd) mouse DRG neurons N15 cells harboring CGRP-GFP at 1 uM 7 secs by Alexa-Flour 647 Isolectin B4 staining based light micrographic method; type: functional; in short: as §3
Cerebral cortex [11] = assay: Induction of cell death in mouse brain cortex assessed as increase in cytoplasmic Ca2+ accumulation at 1 uM by Alexa-Flour 647 Isolectin B4 staining based assay; type: functional, tissue-based
Cerebral cortex [12] = assay: Induction of cell death in mouse brain cortex assessed as increase in cell lysis at 1 uM after 5 secs by Alexa-Flour 647 Isolectin B4 staining based assay; type: functional, tissue-based
[13] = Toxicity in TuAB zebra fish embryo at 10 to 1000 nM dosed at 6 hpf and measured after 1 day postfertilization by bright field microscopic method; type: organism-based, Danio rerio; conditions: zebrafish, in vivo, 24 h, 1 µM
In short: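 TuAB zebrafish embryos exposed to compound or DMSO vehicle from 6 hpf to 1 dpf at 28.5 °C, then assessed by bright-field stereomicroscope imaging.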

Row | SMILES | IC50 (U-87 MG [1]) [µM] | IC50 (U-87 MG [2]) [µM] | Ratio IC50 (U-87 MG [3]) | IC50 [4] [µM] | IC50 (Huh-7) [µM] | IC50 (A549) [µM] | IC50 (CHO) [µM] | Activity (DRG neuron [5]) | Activity (DRG neuron [6]) | Activity [7] [%] | Activity [8] [%] | Activity [9] [%] | Activity (DRG neuron [10]) | Activity (Cerebral cortex [11]) | Activity (Cerebral cortex [12]) | Activity [13]
1 | C=C1/C=C/C(=O)NCC(=O)N[C@@H](C(C)C)C(=O)O[C@@H]([C@H](C)C[C@@H](C)CCC)[C@H](OC)C(=O)N1 | 0.41 | 0.12 | 3.6 | 0.098 | 0.19 | 0.39 | 0.39 | Active | Active | 8 | 61 | 34 | Active | Active | Active | Non-Toxic
2 | COc1cccc2c1C(=O)c1c(O)c3c(c(O)c1C2=O)C[C@@](O)(C(=O)CO)C[C@@H]3O[C@H]1C[C@H](N)[C@H](O)[C@H](C)O1 [DOXORUBICIN] | 0.45 | 0.98 | 0.45 |  |  |  |  |  |  |  |  |  |  |  |  | 
3 | Cn1nnc2c(C(N)=O)ncn2c1=O [TEMOZOLOMIDE] | 640 | 1100 | 0.6 |  |  |  |  |  |  |  |  |  |  |  |  | 
